# Experimental data: ChEMBL document CHEMBL5724801, “EUbOPEN Chemogenomics Library - Multiplex” (2024)
# Values joined by “and” are separate entries in the source; they are usually repeats but may differ in a detail not shown here. Identical values can stand only once.
# System: Fibroblast
# Test: Multiplex assay against human fibroblast
# Type: toxicity, cell-based
# In short: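 Phenotypes for tubulin, mitochondrial mass and membrane permeability are expressed as per cents of healthy-nucleus cells. Cells were stained live at seeding with Hoechst33342, BioTracker Green Microtubule Cytoskeleton Dye, MitoTracker Red and Annexin V Alexa Fluor 680, then imaged after compound addition on a CQ1 microscope at 37°C and 5% CO2. Machine-learning gating in CellPathfinder separated Hoechst high-intensity objects from normal cells, divided normal cells by nuclear state (healthy, pyknosed, fragmented) and divided pyknosed cells into mitotic or apoptotic.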
# [1] = 12 h, 1 µM, compound concentration 1 uM
# [2] = 12 h, 10 µM, compound concentration 10 uM
# [3] = 24 h, 1 µM, compound concentration 1 uM
# [4] = 24 h, 10 µM, compound concentration 10 uM
# [5] = 48 h, 1 µM, compound concentration 1 uM
# [6] = 48 h, 10 µM, compound concentration 10 uM
smiles,measurement,setting,value
N#Cc1cc(F)cc(-c2nc(-c3ccc(F)cn3)no2)c1,Population Apoptotic (%),[1],28% and 38%
same,Population Fragmented Nuclei (%),[1],21% and 32%
same,Population Healthy Nuclei (%),[1],63% and 37%
same,Population Hoechst High Intensity Objects (%),[1],0% and 6%
same,Population Mitochondria Different-Phenotype (%),[1],5% and 6%
same,Population Mitotic Cells (%),[1],71% and 61%
same,Population Normal (%),[1],100% and 93%
same,Population Pyknosed Nuclei (%),[1],15% and 29%
same,Population Tubulin-Different-Phenotype (%),[1],22% and 48%
same,Total Cell Count,[1],136 and 93
same,Population Apoptotic (%),[2],48% and 28%
same,Population Fragmented Nuclei (%),[2],15% and 42%
same,Population Healthy Nuclei (%),[2],67% and 32%
same,Population Hoechst High Intensity Objects (%),[2],1% and 8%
same,Population Membrane Permeable-Phenotype (%),[2],2% and 9%
same,Population Mitochondria Different-Phenotype (%),[2],5% and 12%
same,Population Mitotic Cells (%),[2],51% and 72%
same,Population Normal (%),[2],98% and 91%
same,Population Pyknosed Nuclei (%),[2],17% and 24%
same,Population Tubulin-Different-Phenotype (%),[2],23% and 36%
same,Total Cell Count,[2],179 and 110
same,Population Apoptotic (%),[3],40% and 27%
same,Population Fragmented Nuclei (%),[3],19% and 39%
same,Population Healthy Nuclei (%),[3],68% and 38%
same,Population Hoechst High Intensity Objects (%),[3],2% and 7%
same,Population Mitochondria Different-Phenotype (%),[3],3%
same,Population Mitotic Cells (%),[3],60% and 72%
same,Population Normal (%),[3],97% and 92%
same,Population Pyknosed Nuclei (%),[3],11% and 22%
same,Total Cell Count,[3],131 and 88
same,Population Apoptotic (%),[4],70% and 35%
same,Population Healthy Nuclei (%),[4],70% and 33%
same,Population Hoechst High Intensity Objects (%),[4],4% and 11%
same,Population Membrane Permeable-Phenotype (%),[4],0% and 5%
same,Population Mitochondria Different-Phenotype (%),[4],6% and 11%
same,Population Mitotic Cells (%),[4],29% and 65%
same,Population Normal (%),[4],95% and 88%
same,Population Pyknosed Nuclei (%),[4],16% and 18%
same,Population Tubulin-Different-Phenotype (%),[4],22% and 41%
same,Total Cell Count,[4],170 and 120
same,Population Apoptotic (%),[5],61% and 50%
same,Population Fragmented Nuclei (%),[5],21% and 45%
same,Population Healthy Nuclei (%),[5],68% and 32%
same,Population Hoechst High Intensity Objects (%),[5],1% and 5%
same,Population Membrane Permeable-Phenotype (%),[5],0% and 3%
same,Population Mitochondria Different-Phenotype (%),[5],3% and 7%
same,Population Mitotic Cells (%),[5],38% and 50%
same,Population Normal (%),[5],98% and 94%
same,Population Pyknosed Nuclei (%),[5],9% and 22%
same,Population Tubulin-Different-Phenotype (%),[5],23% and 57%
same,Total Cell Count,[5],137 and 85
same,Population Apoptotic (%),[6],84% and 50%
same,Population Fragmented Nuclei (%),[6],20% and 44%
same,Population Healthy Nuclei (%),[6],63% and 38%
same,Population Hoechst High Intensity Objects (%),[6],7% and 5%
same,Population Membrane Permeable-Phenotype (%),[6],0% and 15%
same,Population Mitochondria Different-Phenotype (%),[6],11% and 5%
same,Population Normal (%),[6],92% and 94%
same,Population Pyknosed Nuclei (%),[6],16% and 17%
same,Population Tubulin-Different-Phenotype (%),[6],28% and 50%
same,Total Cell Count,[6],162 and 110
Cc1noc(-c2ccc(-c3ccc(CC(=O)O)cc3)cc2)c1NC(=O)O[C@H](C)c1ccccc1Cl,Population Apoptotic (%),[1],22% and 58%
same,Population Fragmented Nuclei (%),[1],14% and 21%
same,Population Healthy Nuclei (%),[1],77% and 60%
same,Population Hoechst High Intensity Objects (%),[1],0% and 5%
same,Population Membrane Permeable-Phenotype (%),[1],0% and 5%
same,Population Mitochondria Different-Phenotype (%),[1],1% and 2%
same,Population Mitotic Cells (%),[1],77% and 41%
same,Population Normal (%),[1],100% and 95%
same,Population Pyknosed Nuclei (%),[1],8% and 18%
same,Population Tubulin-Different-Phenotype (%),[1],10% and 26%
same,Total Cell Count,[1],106 and 140
same,Population Apoptotic (%),[2],40% and 29%
same,Population Fragmented Nuclei (%),[2],20% and 17%
same,Population Healthy Nuclei (%),[2],62% and 45%
same,Population Hoechst High Intensity Objects (%),[2],1% and 6%
same,Population Membrane Permeable-Phenotype (%),[2],1% and 2%
same,Population Mitochondria Different-Phenotype (%),[2],6% and 10%
same,Population Mitotic Cells (%),[2],60% and 70%
same,Population Normal (%),[2],98% and 93%
same,Population Pyknosed Nuclei (%),[2],17% and 36%
same,Population Tubulin-Different-Phenotype (%),[2],31% and 57%
same,Total Cell Count,[2],119 and 90
same,Population Apoptotic (%),[3],20% and 52%
same,Population Fragmented Nuclei (%),[3],16% and 30%
same,Population Healthy Nuclei (%),[3],78% and 57%
same,Population Hoechst High Intensity Objects (%),[3],0% and 2%
same,Population Membrane Permeable-Phenotype (%),[3],0% and 1%
same,Population Mitochondria Different-Phenotype (%),[3],1% and 7%
same,Population Mitotic Cells (%),[3],80% and 47%
same,Population Normal (%),[3],100% and 97%
same,Population Pyknosed Nuclei (%),[3],4% and 12%
same,Population Tubulin-Different-Phenotype (%),[3],10% and 28%
same,Total Cell Count,[3],102 and 161
same,Population Apoptotic (%),[4],50% and 32%
same,Population Fragmented Nuclei (%),[4],20% and 26%
same,Population Healthy Nuclei (%),[4],68% and 41%
same,Population Hoechst High Intensity Objects (%),[4],1%
same,Population Membrane Permeable-Phenotype (%),[4],0%
same,Population Mitochondria Different-Phenotype (%),[4],7% and 10%
same,Population Mitotic Cells (%),[4],50% and 67%
same,Population Normal (%),[4],98%
same,Population Pyknosed Nuclei (%),[4],11% and 31%
same,Population Tubulin-Different-Phenotype (%),[4],29% and 65%
same,Total Cell Count,[4],122 and 98
same,Population Apoptotic (%),[5],44% and 60%
same,Population Fragmented Nuclei (%),[5],18% and 35%
same,Population Healthy Nuclei (%),[5],73% and 55%
same,Population Hoechst High Intensity Objects (%),[5],1% and 2%
same,Population Membrane Permeable-Phenotype (%),[5],1% and 5%
same,Population Mitochondria Different-Phenotype (%),[5],1% and 3%
same,Population Mitotic Cells (%),[5],55% and 40%
same,Population Normal (%),[5],98% and 97%
same,Population Pyknosed Nuclei (%),[5],8%
same,Population Tubulin-Different-Phenotype (%),[5],16% and 25%
same,Total Cell Count,[5],112 and 171
same,Population Apoptotic (%),[6],23% and 39%
same,Population Fragmented Nuclei (%),[6],30% and 40%
same,Population Healthy Nuclei (%),[6],55% and 37%
same,Population Hoechst High Intensity Objects (%),[6],4% and 2%
same,Population Membrane Permeable-Phenotype (%),[6],2% and 0%
same,Population Mitochondria Different-Phenotype (%),[6],4% and 10%
same,Population Mitotic Cells (%),[6],76% and 60%
same,Population Normal (%),[6],95% and 97%
same,Population Pyknosed Nuclei (%),[6],13% and 22%
same,Population Tubulin-Different-Phenotype (%),[6],35% and 69%
same,Total Cell Count,[6],133 and 107
